ChEMBL document CHEMBL1221298, “InCl3 mediated one-pot multicomponent synthesis, anti-microbial, antioxidant and anticancer evaluation of 3-pyranyl indole derivatives” (Bioorg Med Chem Lett, 2010)
≈ marks a conversion by molar mass, not a printed value. Calls of active or inactive are those of the source. The rule behind the calls is not given here.

Assays:
Format in all cases: functional
Staphylococcus aureus [1] = test: microbe, parasite or virus in culture; settings: ATCC 9144, 24 h, read-out: IZ
Bacillus cereus [2] = test: Antimicrobial activity against Bacillus cereus ATCC 11778 at 100 ug/ml after 24 hrs by paper disk diffusion method; settings: ATCC 11778, 24 h, read-out: IZ
Escherichia coli [3] = test: microbe, parasite or virus in culture; settings: ATCC 25922, 24 h, read-out: IZ
Klebsiella pneumoniae [4] = test: microbe, parasite or virus in culture; settings: ATCC 11298, 24 h, read-out: IZ
Staphylococcus aureus [5] = test: microbe, parasite or virus in culture; settings: ATCC 9144, 24 h
Bacillus cereus [6] = test: microbe, parasite or virus in culture; settings: ATCC 11778, 24 h
Escherichia coli [7] = test: microbe, parasite or virus in culture; settings: ATCC 25922, 24 h
Klebsiella pneumoniae [8] = test: microbe, parasite or virus in culture; settings: ATCC 11298, 24 h
[9] = system: Radical scavenging activity; test: Antioxidant activity assessed as DPPH radical scavenging activity at 50 ug/ml
In short: (§1)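 Each test sample was mixed with 1 ml DPPH in methanol, incubated at 37 °C for 30 min, and read spectrophotometrically at 517 nm with a blank reading. Scavenging % was expressed as the absorbance decrease at 517 nm relative to DPPH solution without test sample.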

[10] = system: Radical scavenging activity; test: Antioxidant activity assessed as DPPH radical scavenging activity at 100 ug/ml
In short: as §1

[11] = system: Radical scavenging activity; test: Antioxidant activity assessed as DPPH radical scavenging activity at 200 ug/ml
In short: as §1

[12] = system: Radical scavenging activity; test: Antioxidant activity assessed as DPPH radical scavenging activity at 400 ug/ml
In short: as §1

[13] = system: Radical scavenging activity; test: Antioxidant activity assessed as DPPH radical scavenging activity
In short: as §1

[14] = Antioxidant activity assessed as ABTS radical scavenging activity at 50 ug/ml
In short: (§2)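 Test samples at 50, 100, 200 and 400 ug/ml were each mixed with 1 ml of freshly prepared ABTS radical cation solution, adjusted to absorbance 0.7–0.9 at 734 nm. Mixtures reacted 2 h in the dark, then absorbance was read at 734 nm against a blank. Scavenging % was taken as the absorbance decrease relative to ABTS solution without test sample.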

[15] = Antioxidant activity assessed as ABTS radical scavenging activity at 100 ug/ml
In short: as §2

[16] = Antioxidant activity assessed as ABTS radical scavenging activity at 200 ug/ml
In short: as §2

[17] = Antioxidant activity assessed as ABTS radical scavenging activity at 400 ug/ml
In short: as §2

[18] = Antioxidant activity assessed as ABTS radical scavenging activity
In short: as §2

MCF7 = test: Cytotoxicity against human MCF7 cells after 24 hrs by MTT assay; settings: MCF7, 24 h
In short: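 Exponentially growing cells plated at 10⁴ cells/well and allowed to attach, then exposed to test compounds or doxorubicin (dissolved in 0.1% DMSO, diluted in medium; range 1–100) for 24 h; controls received medium with 0.1% DMSO. MTT (1 mg/ml) added for 4 h at 37 °C, formazan dissolved in DMSO, absorbance read at 540 nm; % cytotoxicity calculated from blank-corrected absorbances versus control.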

SMILES	zone of inhibition at 100 µg/mL (Staphylococcus aureus [1]) [mm]	zone of inhibition at 100 µg/mL (Bacillus cereus [2]) [mm]	zone of inhibition at 100 µg/mL (Escherichia coli [3]) [mm]	zone of inhibition at 100 µg/mL (Klebsiella pneumoniae [4]) [mm]	MIC (Staphylococcus aureus [5]) [µg/mL]	MIC (Bacillus cereus [6]) [µg/mL]	MIC (Escherichia coli [7]) [µg/mL]	MIC (Klebsiella pneumoniae [8]) [µg/mL]	Activity ([9]; at 50 µg/mL) [%]	Activity ([10]; at 100 µg/mL) [%]	Activity ([11]; at 200 µg/mL) [%]	Activity ([12]; at 400 µg/mL) [%]	IC50 [13] [µg/mL]	Activity ([14]; at 50 µg/mL) [%]	Activity ([15]; at 100 µg/mL) [%]	Activity ([16]; at 200 µg/mL) [%]	Activity ([17]; at 400 µg/mL) [%]	GI50 (MCF7) [µM]	LC50 (concentration killing 50% of cells) (MCF7) [µM]	TGI (MCF7) [µM]	also measured
N#CC1=C(N)OC(c2c[nH]c3ccccc23)=C(C#N)C1c1ccc(F)cc1 (centres undefined)	21	16	18	17	16.8 (≈ 47.1 µM)	20.3 (≈ 57 µM)	26.2 (≈ 73.5 µM)	20.1 (≈ 56.4 µM)	26.9	28.9	31.4	36.5	901.11 (≈ 2530 µM)	8.4	16.2	22.4	26.7	28	> 100	52.4	IC50 [18]: 960 µg/mL (≈ 2690 µM)
COc1ccc(C2C(C#N)=C(N)OC(c3c[nH]c4ccccc34)=C2C#N)cc1OC (centres undefined)	15	16	17	17	31.8 (≈ 79.8 µM)	25.4 (≈ 63.8 µM)	26.7 (≈ 67 µM)	21.2 (≈ 53.2 µM)	55.8	57.9	59.1	62.9	< 50	14.5	19.1	26.1	28.1	20.6	72.1	37.4	IC50 [18]: 867.28 µg/mL (≈ 2180 µM)
N#CC1=C(N)OC(c2c[nH]c3ccccc23)=C(C#N)C1c1ccccc1F (centres undefined)	19	14	15	15	23.4 (≈ 65.7 µM)	22.6 (≈ 63.4 µM)	27.4 (≈ 76.9 µM)	30.2 (≈ 84.7 µM)										22.8	> 100	48.2	Activity [9]: inactive; Activity [10]: inactive; Activity [11]: inactive; Activity [12]: inactive; Activity [13]: inactive; Activity [14]: inactive; Activity [15]: inactive; Activity [16]: inactive; Activity [17]: inactive; Activity [18]: inactive
N#CC1=C(N)OC(c2c[nH]c3ccccc23)=C(C#N)C1c1ccc2ccccc2c1 (centres undefined)	14	15	16	15	32.4 (≈ 83.4 µM)	23.3 (≈ 60 µM)	29.4 (≈ 75.7 µM)	30.5 (≈ 78.5 µM)										15.5	91.5	46.6	Activity [9]: inactive; Activity [10]: inactive; Activity [11]: inactive; Activity [12]: inactive; Activity [13]: inactive; Activity [14]: inactive; Activity [15]: inactive; Activity [16]: inactive; Activity [17]: inactive; Activity [18]: inactive
N#CC1=C(N)OC(c2c[nH]c3ccccc23)=C(C#N)C1c1cccc2ccccc12 (centres undefined)	15	16	16	15	28.6 (≈ 73.6 µM)	26.2 (≈ 67.5 µM)	28 (≈ 72.1 µM)	33.2 (≈ 85.5 µM)	18.8	21.8	22.8	26.4	1599.62 (≈ 4120 µM)	4.7	6.8	7.7	10.4	18.2	80.2	33.9	IC50 [18]: > 1000 µg/mL
N#CC1=C(N)OC(c2c[nH]c3ccccc23)=C(C#N)C1c1ccc(Br)cc1 (centres undefined)	20	14	15	16	21.3 (≈ 51 µM)	28 (≈ 67.1 µM)	25.4 (≈ 60.9 µM)	26.3 (≈ 63 µM)	46.7	49.7	54.3	57.8	117.8 (≈ 282 µM)	14.2	14.6	10.6	22.7	21.8	> 100	48.1	IC50 [18]: 947.09 µg/mL (≈ 2270 µM)
N#CC1=C(N)OC(c2c[nH]c3ccccc23)=C(C#N)C1c1cccc(Br)c1 (centres undefined)	16	14	14	14	27.5 (≈ 65.9 µM)	24 (≈ 57.5 µM)	30.2 (≈ 72.4 µM)	26.3 (≈ 63 µM)													Activity [9]: inactive; Activity [10]: inactive; Activity [11]: inactive; Activity [12]: inactive; Activity [13]: inactive; Activity [14]: inactive; Activity [15]: inactive; Activity [16]: inactive; Activity [17]: inactive; Activity [18]: inactive
